# Source: paper PMC8113979 (Inorganic chemistry, 2017)
# Read-outs that look alike come from different tables or passages of the source.
# Experiments:
# [1] = system: MRC-5 (human lung fibroblast) cells; assay: MTT cytotoxicity assay in MRC-5 cells; type: cell-based; conditions: read-out: IC50 MRC-5 Normoxia, MRC-5 normal lung fibroblasts
# HeLa and A549 cell lines = type: cell-based, human
# A549 cells = assay: Cellular uptake of cobalt by GFAAS, normalised to protein; type: cell-based, human; conditions: A549, 100 μM complex, 24 h
# [2] = system: A549 (human lung cancer) cells; assay: MTT cytotoxicity assay in A549 cells; type: cell-based
# [3] = system: HeLa (human cervical cancer) cells; assay: MTT cytotoxicity assay in HeLa cells; type: cell-based; conditions: for IC50: Homo sapiens, HeLa
# [4] = observed in other studies; cited from earlier work
# [5] = N-methylimidazole challenge; type: physicochemical; conditions: 1 mM complex, 5 mM N-methylimidazole, pH 7.4 PBS, 37 °C, 24 h
# Method in brief: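 Complex at 1 mM final in pH 7.4 PBS with 5 mM N-methylimidazole as competing ligand. Analysed by RP-HPLC right after mixing, then again after 24 h at 37 °C. C18 column (250 × 4.6 mm, 5 μm), 1 mL/min, UV at 220 and 260 nm. Gradient: 10% MeOH/water with 0.1% TFA for 5 min, then linear to 100% MeOH (0.1% TFA) over 20 min. Starting, mono- and disubstituted species quantified from peak areas.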
# [6] = Cyclic voltammetry in anhydrous DMF; type: physicochemical; conditions: vs SCE, glassy carbon, 0.10 M TBAP, 100 mV/s, 25 °C; for Epc, Co(III/II): irreversible peak potential
# hypoxic cells = conditions: uptake, hypoxia vs normoxia; cited from earlier work
# [7] = value reported for the hypoxia-imaging agent; cited from earlier work
# [8] = read-out: IC50 Without TM, A549, without tetrathiomolybdate
Compound,IC50 [1],% Disubstituted [5],% Intact [5],% Monosubstituted [5],"E1/2,Co(II/I) [6]","Epc, Co(III/II) [6]",further results
"N.N.[Cl][Pt][Cl] [Cisplatin, cisplatin]",3.5 ± 1.2 µM,–,–,–,–,–,difference in activity under hypoxic versus normoxic conditions (HeLa and A549 cell lines): no difference
"O=[N+]([O-])[O-].O=[N+]([O-])[O-].[Co+2] [Co(NO3)2, reference compound]",> 500 µM,–,–,–,–,–,Hypoxia/Normoxia Ratio of uptake (A549 cells): 0.88 ± 0.09; Co/Protein (Hypoxia) (A549 cells): 33 ± 3 pg/µg; Co/Protein (Normoxia) (A549 cells): 37 ± 2 pg/µg
"NC(=S)N/N=C/C=N/NC(N)=S [GTS, glyoxal bis(thiosemicarbazone)]",> 20 µM,–,–,–,–,–,"IC50 [2, 8]: 0.02 ± 0.01 µM"
"[SH-].[SH-].[S]=[Mo]=[S] [TM, tetrathiomolybdate]",–,–,–,–,–,–,"effect on cell viability ([2]; A549, 5 μM concentration): a TM does not affect the cell viability at 5 μM concentration."
Nc1n[n+]([O-])c2ccccc2[n+]1[O-] [Tirapazamine],–,–,–,–,–,–,"hypoxia selectivity index ([3]; HeLa cells, in our lab): 3.3; IC50 ([3]; read-out: IC50 HeLa Hypoxia): 13 ± 4.2 µM; IC50 ([3]; read-out: IC50 HeLa Normoxia): 44 ± 19 µM; IC50 ([2]; Homo sapiens, A549, read-out: IC50 A549 Hypoxia): 11 ± 6.5 µM; IC50 ([2]; Homo sapiens, A549, read-out: IC50 A549 Normoxia): 60 ± 5.4 µM; typical hypoxia selectivity index [4]: 10"
CC(=NN=C(N)[S-])C(C)=NN=C(N)[S-].NCc1ccccc1.NCc1ccccc1.O=[N+]([O-])[O-].[Co+3] [[Co(ATS)(BnA)2]^+],–,93%,0%,7%,−1.18 V,−0.83 V,–
CC(=NN=C(N)[S-])C(C)=NN=C(N)[S-].O=[N+]([O-])[O-].[Co+3].c1c[nH]cn1.c1c[nH]cn1 [[Co(ATS)(Im)2]^+],–,46%,11%,43%,−1.19 V,−0.86 V,–
CC(=NN=C(N)[S-])C(C)=NN=C(N)[S-].N.N.O=[N+]([O-])[O-].[Co+3] [[Co(ATS)(NH3)2]^+],–,35%,38%,27%,−1.18 V,−1.10 V,–
NC([S-])=NN=CC=NN=C(N)[S-].O=[N+]([O-])[O-].[Co+3].c1c[nH]cn1.c1c[nH]cn1 [[Co(GTS)(Im)2]^+],> 250 µM,58%,6%,–,–1.00 V,–0.72 V,"IC50 [2, 8]: 2.6 ± 0.4 µM; Hypoxia/Normoxia Ratio of uptake (A549 cells): 1.40 ± 0.09; Co/Protein (Hypoxia) (A549 cells): 20 ± 1 pg/µg; Co/Protein (Normoxia) (A549 cells): 15 ± 1 pg/µg"
CC(C=NN=C(N)[S-])=NN=C(N)[S-].NCc1ccccc1.NCc1ccccc1.O=[N+]([O-])[O-].[Co+3] [[Co(PTS)(BnA)2]^+],–,93%,1%,6%,–1.14 V,–0.84 V,–
CC(C=NN=C(N)[S-])=NN=C(N)[S-].O=[N+]([O-])[O-].[Co+3].c1c[nH]cn1.c1c[nH]cn1 [[Co(PTS)(Im)2]^+],–,54%,7%,39%,–1.12 V,–0.84 V,–
CC(C=NN=C(N)[S-])=NN=C(N)[S-].N.N.O=[N+]([O-])[O-].[Co+3] [[Co(PTS)(NH3)2]^+],–,22%,56%,22%,–1.11 V,–0.92 V,–
CN=C([S-])N/N=C(C)/C(C)=N/NC([S-])=NC.[Cu+2] [[Cu(ATSM)]],–,–,–,–,–,–,hypoxia selectivity (hypoxic cells): 5 ×; reduction potential [7]: −0.59 V
